Screening results deposited in PubChem by several laboratories.
b-catenin transl = modulators of beta-catenin nuclear translocation, primary screen, imaging, HeLa cells, immunofluorescence, high-content; AID 1665, 2009; actives 0.3% (n = 190,000); nuclear translocation activity, % at 5 µM;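 active = nuclear translocation activity above 50% at 5 µM, with a well cell count of 50 or more; inconclusive = wells under 50 cells across six images, flagged as toxic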;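 note: per-cell ratio of nuclear to cytoplasmic median beta-catenin stain intensity; plate controls were DMSO negative control for no effect and GSK-3 inhibitor IX positive control for full effect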
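test system = HeLa cells, endogenous beta-catenin | dosing = single 5 µM dose plus 0.02–20 µM confirmation series | times = compound treatment 24 h, 37°C, 5% CO2 | technique = beta-catenin immunofluorescence imaging with DAPI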
Tb hexokinase = Trypanosoma brucei hexokinase 1 inhibitors, primary screen, biochemical, G6PDH-coupled NADH absorbance, MLSCN library; hexokinase 1 [Trypanosoma brucei]; recombinant TbHK1, G6PDH-coupled NADH A340; inhibition, % at 10 µM; actives 0.11% (n = 220,000);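 active = inhibition of 50% or more in the single-dose primary screen; inactive = inhibition below 50%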
MT stabilize HCS = microtubule stabilizers in HeLa cells, primary screen, imaging, high-content imaging; actives 0.83% (n = 200,000); % tubulin-high responders, % at 10 µM; HeLa tubulin immunostaining HCS, 24 h; share of cells brighter than vehicle mean+2SD;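 active = plate Z-score above 3 for both tubulin-high and condensed-nucleus cell shares, with cell loss under 80%, at 10 µM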;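 note: anti alpha tubulin signal scored within the nucleus-defined area of each cell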
Ins promoter up = insulin promoter activators in MIN6 cells, imaging, high-content screening, mouse beta cells | MIN6 insulin promoter-GFP reporter; active compounds read high | z-score at 5 µM | actives 0.3% (n = 190,000) | AID 1625, 2009;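 active = z-score above 3 at 5 µM with at least 500 cells counted in the well; inconclusive = wells under 500 cells, flagged as cytotoxic or low count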
Autophagy mod = autophagy modulators in MEF cells, primary screen, imaging, high-content, MEF GFP-LC3; actives 0.98% (n = 190,000); MEF GFP-LC3 puncta imaging; test concentration mostly 10 µM; calls only at 10 µM (by protocol); AID 463193, 2010;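 active = percentage of spot-positive cells more than 3 SD above its plate mean, without a fluorescence outlier flag or 80% toxicity; inconclusive = no clear call, values can overlap the other calls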;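 note: spot-positive cell cutoff set from DMSO-treated cells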
The depositor's hits bear a star; i = inactive; ? = inconclusive; · = no result shown; + = active, no number. Compounds with a hit are over-represented: about 1.9% of the library has one in this group of screens.

SMILES | b-catenin transl | Tb hexokinase | MT stabilize HCS | Ins promoter up | Autophagy mod
Cc1cc(Nc2nc(Cl)c(Cl)cc2Cl)n(-c2ccccc2)n1 | 3 | -5 | 17* | 0.13 | i
Cc1ccc(NC(=O)c2nc[nH]c2C(=O)NCC(=O)OC(C)(C)C)cc1 | 0 | -5 | · | -0.3 | ·
COCc1c(C(=O)OCC(=O)NCCN2C(=O)CSC2=O)oc2ccccc12 | 1 | 1 | 2 | · | i
COc1cc(OC)c(OC)cc1/C=N/NC(=S)NCCN1CCOCC1 | 0 | -25 | 8 | -0.08 | +
CCOc1ccc(C2c3cc(OC)c(OC)cc3CC(=O)N2c2ccc(OC)cc2)cc1 (configuration not stated) | 11 | -5 | 42* | -0.53 | i
CN(CCc1cnn(C)c1)Cc1cn[nH]c1-c1ccc(-c2ccccc2)cc1 | 0 | 10 | 2 | · | i
CCOc1ccc2cc(C#N)c(SCC(=O)NC(C)CC)nc2c1 (configuration not stated) | 28 | -1 | 44* | -0.51 | i
CCOCc1c(C(=O)NC2=Nc3ccccc3NC(CC)=C2C(=O)OCC)oc2ccccc12 | -1 | 0 | 20* | -0.32 | i
Cc1ccc2c(C)c(C(=O)N(Cc3cccs3)C3CCS(=O)(=O)C3)oc2c1 (configuration not stated) | -1 | -10 | 3 | -0.46 | i
O=C1CCC2S/C(=C/Nc3ccc(C(F)(F)F)cc3)C(=O)N12 (configuration not stated) | -4 | -19 | 2 | 0.88 | i
O=C(CCNS(=O)(=O)c1cccs1)N1CCCCCC1 | -2 | 9 | 2 | -0.15 | +
CCOc1ccc(OCC(O)CNC2CCN(Cc3ccccc3)CC2)cc1 (configuration not stated) | 1 | -1 | 14 | 0.35 | i
Cc1cc(C)c2nc3sc(C(=O)N4CCOCC4)c(N)c3cc2c1 | 72* | -18 | · | ? | ·
N#Cc1cccc(NC(=O)CN2C(=O)NC(Cc3ccccc3)C2=O)c1 (configuration not stated) | 1 | -4 | · | -0.43 | ·
Cc1ccc(C(=O)C(C)N2C(=O)NC(C)(c3ccccc3)C2=O)cc1 (configuration not stated) | -4 | 2 | 2 | -0.09 | i
CCOC(=O)CC1C(=O)NCCN1c1nc2c(C)cccn2c(=O)c1/C=C1\SC(=S)N(CC(C)C)C1=O (configuration not stated) | -1 | -17 | · | 17* | ·
COC(=O)CSC(C)C(=O)Nc1nnc(C(C)C)s1 (configuration not stated) | 0 | 2 | 2 | -1.2 | +
CCc1ccc(-c2nc(CN3CCC(C(=O)NCCN(CC)c4ccccc4)CC3)c(C)o2)cc1 | -3 | -1 | 93 | -1.7 | i
O=c1[nH]c(=O)n([C@H]2C[C@H](O)[C@@H](CO)O2)cc1C(F)(F)F | · | -3 | 6 | · | +
CC1CCCC(NC(=O)COC(=O)c2ccccc2[N+](=O)[O-])C1C (configuration not stated) | 1 | 8 | 4 | 0.44 | +
CC(C)(C)c1ccc(C(=O)NNc2ncccc2-n2cccc2)cc1 | 0 | -6 | · | 0.05 | ·
CC1CCc2sc(C(=O)OCC(=O)NCc3ccc(F)cc3)cc2C1 (configuration not stated) | 119* | 0 | 8 | 1.7 | i
CC1(C)Oc2ccc(C(=O)NC3CC3)cc2N(CC(=O)N2CCOCC2)C1=O | -5 | 0 | 1 | -0.35 | i
CCOc1ccc(C2CC(=O)NC3=C2C(=O)CCC3)cc1 (configuration not stated) | -2 | 6 | 3 | -1.1 | i
CCOCCn1c(CN2CCc3ccccc3C2)nc2c1c(=O)n(C)c(=O)n2C | 1 | -10 | · | -0.71 | ·
SMILES | b-catenin transl | Tb hexokinase | MT stabilize HCS | Ins promoter up | Autophagy mod
CCN(CC)C(=O)c1sc(NC(=O)C(C)C)c(C#N)c1C | -2 | -5 | 3 | -0.21 | i
CN1CCN(c2ccc([N+](=O)[O-])cc2C(=O)c2ccc(Cl)cc2)CC1 | 185* | -14 | 43* | 0.32 | i
O=C(Nc1ccc([N+](=O)[O-])cc1)c1cc(-c2ccccn2)nc2c(Cl)cccc12 | 1 | 2 | 4 | -0.08 | +
Cc1ccc(N2CCN(C(=O)c3ccccc3)CC2)c(C)c1 | · | 7 | 5 | -0.32 | i
CCCCN1C(=O)N(c2nnc(C(C)(C)C)s2)C(O)C1c1ccc(C)cc1 (configuration not stated) | -4 | -10 | · | -0.05 | ·
CCCCCCNC(=O)C(C#N)c1nc2ccccc2nc1N1CCCC1 (configuration not stated) | 0 | 14 | 7 | -0.15 | +
CC(=O)N1c2ccc(Cl)cc2C2C=CCC2C1c1cccc2ccccc12 (configuration not stated) | 82* | 27 | 12* | · | i
COC(=O)c1c(NC(=O)CC2Nc3ccccc3NC2=O)sc(C)c1C (configuration not stated) | · | -6 | 2 | · | +
COC(=O)Nc1nc2ccc(C(=O)c3ccc(F)cc3)cc2[nH]1 | 66* | · | · | -0.19 | ·
COC(=O)c1c(NC(=O)c2ccc(N(C)S(=O)(=O)c3ccc(C)cc3)cc2)sc2c1CCCC2 | 0 | -14 | 5 | · | i
Cc1cccc(CN2C(=O)N/C(=C/c3ccc(C)s3)C2=O)c1 | 67* | -8 | 53* | · | +
CCOc1cc(NC(=O)c2cnccn2)c(OCC)cc1NC(=O)c1cccc(F)c1 | 0 | -11 | 1 | 0.08 | +
CNC(=S)NCC(O)c1ccc([N+](=O)[O-])cc1 (configuration not stated) | -3 | -2 | 3 | 0.24 | i
CCCC(C(=O)NCc1ccccc1)N(C(=O)Cn1nnc(-c2cccs2)n1)c1ccc2c(c1)OCCO2 (configuration not stated) | 2 | -1 | 2 | -0.65 | +
Cc1c(Nc2nc3ccccc3nc2NS(=O)(=O)c2ccccc2)c(=O)n(-c2ccccc2)n1C | 1 | -35 | 2 | 0.55 | +
CCCCCCCC1CC(/C(C)=N/NC(N)=O)OC1=O (configuration not stated) | -1 | 5 | 4 | 0.12 | i
O=[N+]([O-])c1ccccc1N/N=C/c1c[nH]c2ccccc12 | · | -2 | 2 | · | i
O=C(Nc1cccc(F)c1)NC1CC2CCCC(C1)N2C1CC1 (configuration not stated) | 0 | 0 | 1 | -0.73 | i
FC(F)(F)c1ccccc1NC(=S)NC1CCN(Cc2ccccc2)CC1 | 1 | 2 | 5 | 1.1 | +
COC(=O)C1Cc2ccccc2CN1C(=O)CCl (configuration not stated) | -1 | -8 | 12 | 0.44 | i
N=C1/C(=C\c2ccc(-c3cc(Cl)cc(Cl)c3)o2)C(=O)N=C2SC=C(c3ccccc3)N12 | -1 | 20 | 7 | 0.22 | i
Cc1ccc(S(=O)(=O)N(C)C)cc1NC(=S)N1CCCCC1CO (configuration not stated) | 0 | -4 | 2 | -0.61 | i
